The text below walks through data of ChEMBL document CHEMBL3046413, “Synthesis and insecticidal activity of some novel fraxinellone-based esters” (2012).

Each structure is given as a SMILES string.

Common to all, as to format: functional
Assay [1] deals with Mythimna separata. The assay can be described thus: Insecticidal activity against Mythimna separata (Oriental armyworm) in wheat leaves assessed as mortality rate at 1 mg/mL at 25 degC measured after 35 days by leaf-dipping method relative to control. As to conditions: 840 h. The procedure, abridged:
(§1)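 Leaf-dipping assay on pre-third-instar M. separata larvae. Compounds dissolved in acetone at 1 mg/mL; fresh wheat leaves dipped 3 s, then air-dried. Acetone-treated leaves served as control. 30 larvae per compound in groups of 10 per dish, with treated leaves replenished when consumed. After 48 h, larvae were switched to untreated fresh leaves. Corrected mortality = (T − C) × 100/(1 − C); three replicates.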

The subject of assay [2] is Mythimna separata. The assay can be described thus: Insecticidal activity against Mythimna separata (Oriental armyworm) in wheat leaves assessed as mortality rate at 1 mg/mL at 25 degC measured after 10 days by leaf-dipping method relative to control. As to conditions: 240 h. In short, it runs like this: as §1
Assay [3] concerns Mythimna separata. The assay can be described thus: Insecticidal activity against Mythimna separata (Oriental armyworm) in wheat leaves assessed as mortality rate at 1 mg/mL at 25 degC measured after 25 days by leaf-dipping method relative to control. As to conditions: 600 h. In short, it runs like this:
as §1

As for `CC1=C2C(=O)O[C@@H](c3ccoc3)[C@]2(C)CC[C@H]1OC(=O)COc1cccc2cccnc12`, the values for the mortality at 1000 µg/mL in the assay on Mythimna separata [1], in the assay with Mythimna separata [2] and with Mythimna separata [3] were 51.9%, 13.8% and 37%, respectively.

As to `COc1cccc2ccc(C(=O)O[C@@H]3CC[C@]4(C)C(=C3C)C(=O)O[C@H]4c3ccoc3)nc12`, the results for the mortality at 1000 µg/mL with Mythimna separata [1], in the assay on Mythimna separata [2] and in the assay on Mythimna separata [3] were 63%, 20.7% and 48.1%, respectively.

In the case of `CCCCCCCC(=O)OCC1=C2C(=O)O[C@@H](c3ccoc3)[C@]2(C)CCC1`, the results for the mortality at 1000 µg/mL in the assay with Mythimna separata [1], in the assay on Mythimna separata [2] and in the assay on Mythimna separata [3] were 33.3%, 6.9% and 25.9%, respectively.

In the case of `C[C@@]12CCCC(COC(=O)Cc3ccccc3)=C1C(=O)O[C@H]2c1ccoc1`, the mortality at 1000 µg/mL is 44.4% with Mythimna separata [1], 27.6% in the assay on Mythimna separata [2] and 33.3% in the assay with Mythimna separata [3].

Regarding `C[C@@]12CCCC(COC(=O)Cc3cccc4ccccc34)=C1C(=O)O[C@H]2c1ccoc1`, the mortality at 1000 µg/mL in the assay with Mythimna separata [1] is 48.1%; with Mythimna separata [2], 20.7%; in the assay on Mythimna separata [3], 33.3%.

As to `C[C@@]12CCCC(COC(=O)c3ccccc3)=C1C(=O)O[C@H]2c1ccoc1`, the mortality at 1000 µg/mL in the assay with Mythimna separata [1] amounted to 29.6%; in the assay on Mythimna separata [2], 17.2%; in the assay on Mythimna separata [3], 29.6%.

As for `Cc1ccc(C(=O)OCC2=C3C(=O)O[C@@H](c4ccoc4)[C@]3(C)CCC2)cc1`, the mortality at 1000 µg/mL came out at 29.6% in the assay with Mythimna separata [1], 17.2% with Mythimna separata [2] and 29.6% in the assay with Mythimna separata [3].

Consider `C[C@@]12CCCC(COC(=O)c3ccc(F)cc3)=C1C(=O)O[C@H]2c1ccoc1`, for which the mortality at 1000 µg/mL in the assay with Mythimna separata [1] was 51.9%; in the assay on Mythimna separata [2], 10.3%; in the assay with Mythimna separata [3] it was 40.7%.

As for `C[C@@]12CCCC(COC(=O)c3cccc(F)c3)=C1C(=O)O[C@H]2c1ccoc1`, the mortality at 1000 µg/mL in the assay with Mythimna separata [1] stood at 55.6%; in the assay with Mythimna separata [2] it was 24.1%; in the assay on Mythimna separata [3], 51.9%.

Turning to `C[C@@]12CCCC(COC(=O)c3ccc(Cl)cc3)=C1C(=O)O[C@H]2c1ccoc1`, the mortality at 1000 µg/mL came out at 40.7% in the assay with Mythimna separata [1], 6.9% with Mythimna separata [2] and 25.9% with Mythimna separata [3].

As to `C[C@@]12CCCC(COC(=O)c3cccc(Br)c3)=C1C(=O)O[C@H]2c1ccoc1`, the mortality at 1000 µg/mL with Mythimna separata [1] was found to be 33.3%; in the assay on Mythimna separata [2], 13.8%; with Mythimna separata [3] it was 25.9%.

Turning to `C[C@@]12CCCC(COC(=O)c3ccc(Br)cc3)=C1C(=O)O[C@H]2c1ccoc1`, the mortality at 1000 µg/mL in the assay with Mythimna separata [1] turned out to be 33.3%; in the assay with Mythimna separata [2], 24.1%; in the assay with Mythimna separata [3], 29.6%.

As to `C[C@@]12CCCC(COC(=O)c3cccc([N+](=O)[O-])c3)=C1C(=O)O[C@H]2c1ccoc1`, the mortality at 1000 µg/mL with Mythimna separata [1] was 44.4%; in the assay with Mythimna separata [2], 24.1%; with Mythimna separata [3], 29.6%.

As for `C[C@@]12CCCC(COC(=O)c3ccc([N+](=O)[O-])cc3)=C1C(=O)O[C@H]2c1ccoc1`, the mortality at 1000 µg/mL was 40.7% with Mythimna separata [1], 13.8% in the assay with Mythimna separata [2] and 33.3% in the assay on Mythimna separata [3].

With `C[C@@]12CCCC(COC(=O)c3ccc(C#N)cc3)=C1C(=O)O[C@H]2c1ccoc1`, the mortality at 1000 µg/mL with Mythimna separata [1] stood at 44.4%; with Mythimna separata [2], 6.9%; in the assay with Mythimna separata [3], 25.9%.

On to `C[C@@]12CCCC(COC(=O)c3cccnc3)=C1C(=O)O[C@H]2c1ccoc1`, for which the mortality at 1000 µg/mL with Mythimna separata [1] was determined as 51.9%; with Mythimna separata [2], 27.6%; in the assay with Mythimna separata [3], 44.4%.

As for `C[C@@]12CCCC(COC(=O)c3ccncc3)=C1C(=O)O[C@H]2c1ccoc1`, the figures for the mortality at 1000 µg/mL with Mythimna separata [1], with Mythimna separata [2] and in the assay on Mythimna separata [3] were 59.3%, 24.1% and 48.1%, respectively.

Turning to `C[C@@]12CCCC(CO)=C1C(=O)O[C@H]2c1ccoc1`, the results for the mortality at 1000 µg/mL in the assay with Mythimna separata [1], in the assay with Mythimna separata [2] and in the assay with Mythimna separata [3] were 40.7%, 10.3% and 29.6%, respectively.

Consider `CCCCCCCC(=O)O[C@@H]1CC[C@]2(C)C(=C1C)C(=O)O[C@H]2c1ccoc1`, for which the mortality at 1000 µg/mL in the assay on Mythimna separata [1] was 48.1%; in the assay on Mythimna separata [2], 10.3%; in the assay with Mythimna separata [3] it was 33.3%.

On to `CCCCCCCCCCC(=O)O[C@@H]1CC[C@]2(C)C(=C1C)C(=O)O[C@H]2c1ccoc1`, for which the figures for the mortality at 1000 µg/mL in the assay with Mythimna separata [1], in the assay with Mythimna separata [2] and in the assay with Mythimna separata [3] were 48.1%, 20.7% and 40.7%, respectively.

Consider `CC1=C2C(=O)O[C@@H](c3ccoc3)[C@]2(C)CC[C@H]1OC(=O)Cc1ccccc1`, for which the mortality at 1000 µg/mL with Mythimna separata [1] amounted to 44.4%; in the assay on Mythimna separata [2], 31%; with Mythimna separata [3] it was 37%.

Turning to `CC1=C2C(=O)O[C@@H](c3ccoc3)[C@]2(C)CC[C@H]1OC(=O)Cc1cccc2ccccc12`, the mortality at 1000 µg/mL with Mythimna separata [1] was 51.9%; in the assay on Mythimna separata [2] it was 10.3%; in the assay with Mythimna separata [3], 29.6%.

For the molecule `CC1=C2C(=O)O[C@@H](c3ccoc3)[C@]2(C)CC[C@H]1OC(=O)c1ccccc1`, the results for the mortality at 1000 µg/mL in the assay with Mythimna separata [1], with Mythimna separata [2] and in the assay with Mythimna separata [3] were 44.4%, 41.4% and 44.4%, respectively.

`CC1=C2C(=O)O[C@@H](c3ccoc3)[C@]2(C)CC[C@H]1OC(=O)c1ccc(C)cc1`: the values for the mortality at 1000 µg/mL in the assay with Mythimna separata [1], in the assay on Mythimna separata [2] and with Mythimna separata [3] were 40.7%, 24.1% and 40.7%, respectively.

For `CC1=C2C(=O)O[C@@H](c3ccoc3)[C@]2(C)CC[C@H]1OC(=O)c1ccc(F)cc1`, the mortality at 1000 µg/mL amounted to 63% with Mythimna separata [1], 24.1% with Mythimna separata [2] and 51.9% in the assay with Mythimna separata [3].

On to `CC1=C2C(=O)O[C@@H](c3ccoc3)[C@]2(C)CC[C@H]1OC(=O)c1cccc(F)c1`, for which the mortality at 1000 µg/mL was determined as 44.4% in the assay with Mythimna separata [1], 24.1% in the assay with Mythimna separata [2] and 29.6% in the assay with Mythimna separata [3].

For `CC1=C2C(=O)O[C@@H](c3ccoc3)[C@]2(C)CC[C@H]1OC(=O)c1ccc(Cl)cc1`, the mortality at 1000 µg/mL with Mythimna separata [1] was found to be 40.7%; in the assay on Mythimna separata [2], 20.7%; in the assay with Mythimna separata [3], 33.3%.

Take `CC1=C2C(=O)O[C@@H](c3ccoc3)[C@]2(C)CC[C@H]1OC(=O)c1cccc(Br)c1`: the mortality at 1000 µg/mL is 44.4% with Mythimna separata [1], 20.7% with Mythimna separata [2] and 40.7% with Mythimna separata [3].

On to `CC1=C2C(=O)O[C@@H](c3ccoc3)[C@]2(C)CC[C@H]1OC(=O)c1ccc(Br)cc1`, for which the mortality at 1000 µg/mL turned out to be 37% in the assay with Mythimna separata [1], 24.1% in the assay with Mythimna separata [2] and 25.9% with Mythimna separata [3].

With `CC1=C2C(=O)O[C@@H](c3ccoc3)[C@]2(C)CC[C@H]1OC(=O)c1cccc([N+](=O)[O-])c1`, the mortality at 1000 µg/mL stood at 48.1% in the assay with Mythimna separata [1], 10.3% in the assay with Mythimna separata [2] and 40.7% with Mythimna separata [3].

In the case of `CC1=C2C(=O)O[C@@H](c3ccoc3)[C@]2(C)CC[C@H]1OC(=O)c1ccc([N+](=O)[O-])cc1`, the mortality at 1000 µg/mL is 51.9% with Mythimna separata [1], 27.6% in the assay on Mythimna separata [2] and 40.7% in the assay with Mythimna separata [3].

With `CC1=C2C(=O)O[C@@H](c3ccoc3)[C@]2(C)CC[C@H]1OC(=O)c1ccc(C#N)cc1`, the values for the mortality at 1000 µg/mL in the assay on Mythimna separata [1], with Mythimna separata [2] and in the assay on Mythimna separata [3] were 55.6%, 20.7% and 48.1%, respectively.

On to `CC1=C2C(=O)O[C@@H](c3ccoc3)[C@]2(C)CC[C@H]1OC(=O)c1cccnc1`, for which the mortality at 1000 µg/mL was 55.6% with Mythimna separata [1], 20.7% with Mythimna separata [2] and 40.7% with Mythimna separata [3].

As for `CC1=C2C(=O)O[C@@H](c3ccoc3)[C@]2(C)CC[C@H]1OC(=O)c1ccncc1`, the values for the mortality at 1000 µg/mL in the assay with Mythimna separata [1], in the assay with Mythimna separata [2] and with Mythimna separata [3] were 66.7%, 24.1% and 48.1%, respectively.

Take `CC1=C2C(=O)O[C@@H](c3ccoc3)[C@]2(C)CC[C@H]1OC(=O)c1ccco1`: the mortality at 1000 µg/mL with Mythimna separata [1] amounted to 51.9%; in the assay on Mythimna separata [2], 31%; with Mythimna separata [3], 40.7%.

For the molecule `CC1=C2C(=O)O[C@@H](c3ccoc3)[C@]2(C)CC[C@H]1O` [4ALPHA-HYDROXYFRAXINELLONE], the figures for the mortality at 1000 µg/mL in the assay with Mythimna separata [1], in the assay on Mythimna separata [2] and in the assay on Mythimna separata [3] were 48.1%, 20.7% and 37%, respectively.

Take `CC1=C2C(=O)O[C@@H](c3ccoc3)[C@]2(C)CCC1` [FRAXINELLONE]: the mortality at 1000 µg/mL with Mythimna separata [1] worked out at 44.4%; with Mythimna separata [2], 20.7%; with Mythimna separata [3], 33.3%.

`CC(=O)O[C@@H]1C[C@H](O)[C@@]23CO[C@@H](O)[C@]1(C)[C@@H]2C[C@@H](O)[C@]1(C)[C@@H]3C(=O)[C@H](OC(C)=O)[C@@]2(C)[C@H](c3ccoc3)C[C@H]3O[C@]321` [TOOSENDANIN]: the mortality at 1000 µg/mL with Mythimna separata [1] amounted to 48.1%; with Mythimna separata [2] it was 27.6%; in the assay with Mythimna separata [3], 33.3%.
